# Experimental data collected from several papers.
# Compare with care: the assays were run in different laboratories.
Structure (SMILES),target,assay,conditions,quantity,result
CCCS(=O)(=O)Nc1ccc(F)c(C(=O)c2c[nH]c3ncc(Br)cc23)c1F,"Dual specificity mitogen-activated protein kinase kinase 4 (MAP2K4, Homo sapiens, UniProt P45985)","enzyme activity, inhibitor, ADP detection",,IC50,1400 nM
CC(C)[C@@H]1NC(=O)[C@@H]2CCCN2C(=O)[C@H](Cc2ccccc2)NC(=O)CSC[C@@H](C(=O)N[C@@H](Cc2ccc(O)cc2)C(N)=O)NC(=O)[C@H](Cc2c[nH]c3ccccc23)NC(=O)[C@H](CCCCN)NC(=O)[C@H](Cc2ccccc2)N(C)C(=O)[C@H](Cc2ccccc2)NC1=O,"Stimulator of interferon genes protein (STING1, Homo sapiens, UniProt Q86WV6, H232R)","ligand displacement, TR-FRET",,IC50,180 nM
CC(C)C[C@H](NC(=O)[C@H](Cc1ccccc1)NC(=O)[C@H](Cc1ccc(O)cc1)NC(=O)CNC(=O)[C@H](CCCCN)NC(=O)[C@H](CO)NC(=O)[C@H](CCC(N)=O)NC(=O)CNC(=O)[C@@H](NC(=O)[C@H](CO)NC(=O)[C@@H]1CCCN1C(=O)[C@H](CO)NC(=O)[C@H](CCC(N)=O)NC(=O)[C@H](Cc1ccc(O)cc1)NC(=O)[C@H](CCC(=O)O)NC(=O)[C@H](C)NC(=O)[C@H](CCCCN)NC(=O)[C@@H](N)Cc1ccccc1)C(C)C)C(=O)N[C@@H](Cc1ccccc1)C(=O)N[C@@H](CCCNC(=N)N)C(=O)N1CCC[C@H]1C(=O)N[C@@H](CCCNC(=N)N)C(=O)N[C@@H](CC(N)=O)C(N)=O,"Neuromedin-U receptor 1 (NMUR1, Homo sapiens, UniProt Q9HB89)","inositol phosphate, agonist",,EC50,0.447 nM
CCCCCCCCCCCCCC1OC(=O)/C1=C\CCCCCS(N)(=O)=O (stereo not drawn),"Phosphatidylserine lipase ABHD16A (Homo sapiens, UniProt O95870)","enzyme activity, inhibitor",,IC50,500 to 1000 nM
N=C(N)NCCC[C@H](N)C(=O)O,"Nitric oxide synthase, inducible (Nos2, Mus musculus, UniProt P29477)",cell-free assay,,Kd,2600 nM
CC(=O)SCCNC(=O)CCNC(=O)[C@H](O)C(C)(C)COP(=O)(O)OP(=O)(O)OC[C@H]1O[C@@H](n2cnc3c(N)ncnc32)[C@H](O)[C@@H]1OP(=O)(O)O,"CAB1 (Saccharomyces cerevisiae, UniProt Q04430)","enzyme activity, inhibitor",,IC50,> 100000 nM
O=C(CCCc1ccc(N(CCCl)CCCl)cc1)NCCC1CCN(CCOc2ccc(Oc3c(-c4ccc(O)cc4)sc4cc(O)ccc34)cc2)CC1,"Estrogen receptor beta (ESR2, Homo sapiens, UniProt Q92731)","ligand displacement, radioligand",,IC50,67 nM
Nc1ccn([C@@H]2O[C@H](COP(=O)(O)OP(=O)(O)OP(O)(O)=S)[C@@H](O)[C@H]2O)c(=O)n1,"virB (Shigella flexneri, UniProt P0A247)","binding, ITC",,Kd,14300 nM
O=C(O)C1=CC(O)CC1 (stereo not drawn),"Calcium/calmodulin-dependent protein kinase type II subunit alpha (Rattus norvegicus, UniProt P11275)","cell-free assay, radioligand",pH 6,Ki,1580 nM
Cn1cc(-c2cc(F)cc(N3CCn4c(cc5c4CCCC5)C3=O)c2CO)cc(Nc2ccc(N3CCN(C4COC4)CC3)cn2)c1=O,"Tyrosine-protein kinase Lck (LCK, Homo sapiens, UniProt P06239)","enzyme activity, inhibitor, FRET",,Ki,1070 nM
CN1CCC[C@H]1c1cccnc1,"Urea transporter 1 (Slc14a1, Rattus norvegicus, UniProt P97689)","transporter uptake, inhibitor",,IC50,~40000 nM
CCC(C)c1cccc(C(C)CC)c1O (stereo not drawn),"Potassium/sodium hyperpolarization-activated cyclic nucleotide-gated channel 1 (Hcn1, Mus musculus, UniProt O88704)","ion current, two-electrode voltage clamp",oocytes,IC50,~30000 nM
